Measured values collected from several papers.
Target: Cyclin-dependent kinase 2 (CDK2, Homo sapiens, UniProt P24941)
Technique: competition with immobilised ligand

F[C@@H]1CCN(c2nccc(-c3cnn4ncccc34)n2)C1
remaining binding (binding; 1 µM): 100%

C[C@@H]1CN(c2ccc3ncc(-c4ccc5[nH]nc(C6CC6)c5c4)n3n2)C[C@H](C)O1
remaining binding (binding; 0.5 µM): 84%

COc1ncc2cc3ccccc3nc2c1C#N
remaining binding (cell-free assay; 5 µM): 100%

O=S(=O)(NC1CCC(c2cc(F)ccc2F)(S(=O)(=O)c2ccc(Cl)cc2)CC1)C(F)(F)F (stereo not shown)
remaining binding (cell-free assay; 1 µM): 100%

Nc1ncc2c(n1)-c1c([nH]c3ccc(C#CC4CC4)cc13)CCCC2
remaining binding (binding; 1 µM): 85%

Cc1cc(C)c(-n2ccn3nc(-c4cccnc4)cc23)cc1NC(=O)c1cc(C#N)cc(S(F)(F)(F)(F)F)c1
remaining binding (cell-free assay; 0.1 µM): 99%

CCN1CCN(Cc2ccc(C(=O)Nc3ccc(C)c(Oc4ccc5c(c4)CC(=O)N5)c3)cc2C(F)(F)F)CC1
remaining binding (binding; 1 µM): 82%

O=C(NCC1CCOCC1)c1n[nH]cc1NC(=O)c1c(F)cccc1F
remaining binding (binding; 1 µM): 49%

Cn1nc(C(F)(F)F)cc1-c1cnc(N2CCc3cc(S(=O)(=O)Nc4c(F)cc(Cl)cc4F)cc(N4CCCC4=O)c32)nc1
remaining binding (cell-free assay; 1 µM): 100%

O=C(c1ccc(Nc2ncc(Cl)c(-c3cc4ccccc4s3)n2)cc1)N1CCC(N2CCCC2)CC1
remaining binding (binding; 1 µM): 12%

O=C(O)c1cc(-c2ccc(C3CCNCC3)cc2)c2ccc(-c3ccc(C(F)(F)F)cc3)cc2c1
remaining binding (cell-free assay; 1 µM): 100%

Cc1cnc(Nc2ccc(C(=O)N3CCC(N4CCCC4)CC3)cc2)nc1-c1cc2ccccc2s1
remaining binding (binding; 1 µM): 35%

CNC(=O)[C@@H]1CC[C@@H](n2c(-c3ccc4cnccc4c3)nc3ccc(C(=O)NCc4cccc(C(N)=O)c4)cc32)C1
remaining binding (binding; 1 µM): 100%

C[C@H](c1ccc(F)cc1)N(Cc1cccc(C(=O)O)c1)C(=O)c1cnc2ccccc2c1
remaining binding (cell-free assay; 1 µM): 100%

O=C(NCCCN1CCOCC1)c1ccc(Nc2ncc(Cl)c(-c3ccc(Cl)s3)n2)cc1
remaining binding (binding; 1 µM): 62%

COc1cnc(Nc2cccc(S(N)(=O)=O)c2)nc1N1CCN(c2ccccc2)C(=O)C1
remaining binding (binding; 1 µM): 97%
